From ChEMBL document CHEMBL5303300, “EUbOPEN Chemogenomics Library - Multiplex” (2023)
Several values for one entry are separate records, joined by “and”; a condition that tells them apart may be missing. Equal entries are not always repeated.

System: HEK-293T
Experiment: Multiplex assay against HEK293T
Assay type: toxicity, cell-based
Settings: human, number of replicates 2
Procedure, shortened: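 Imaging took place on a CQ1 microscope at 37°C and 5% CO2 once compound had been added to live cells stained at seeding with Hoechst33342, BioTracker Green Microtubule Cytoskeleton Dye, MitoTracker Red and Annexin V Alexa Fluor 680. CellPathfinder machine-learning gating classed cells as Hoechst high-intensity objects or normal cells, classed normal cells as having healthy, pyknosed or fragmented nuclei, and classed pyknosed cells as mitotic or apoptotic. Tubulin, mitochondrial-mass and membrane-permeability phenotypes are per cents of the healthy-nucleus cells.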

[1] = 12 h, 1 µM, compound concentration 1 uM
[2] = 12 h, 10 µM, compound concentration 10 uM
[3] = 24 h, 1 µM, compound concentration 1 uM
[4] = 24 h, 10 µM, compound concentration 10 uM
[5] = 48 h, 1 µM, compound concentration 1 uM
[6] = 48 h, 10 µM, compound concentration 10 uM

Q: Which “Population Apoptotic (%)” value [1] does the source give for CCCN(CCc1cccs1)[C@H]1CCc2c(O)cccc2C1 [ROTIGOTINE] here?
A: 43% and 35%

Q: What about the “Population Fragmented Nuclei (%)” value [1] of the same compound?
A: 3% and 1%

Q: What about the “Population Healthy Nuclei (%)” value [1] of the same compound?
A: 83% and 85%

Q: And the “Population Hoechst High Intensity Objects (%)” value [1]?
A: 9% and 5%

Q: What about the “Population Membrane Permeable-Phenotype (%)” value [1] of the same compound?
A: 1% and 2%

Q: What about the “Population Mitochondria Different-Phenotype (%)” value [1] of the same compound?
A: 13% and 14%

Q: What about the “Population Mitotic Cells (%)” value [1] of the same compound?
A: 56% and 64%

Q: And the “Population Normal (%)” value [1]?
A: 90% and 94%

Q: And the “Population Pyknosed Nuclei (%)” value [1]?
A: 12%

Q: And the “Population Tubulin-Different-Phenotype (%)” value [1]?
A: 50% and 48%

Q: And the “Total Cell Count” value [1]?
A: 619 and 758

Q: What about the “Population Apoptotic (%)” value [2] of the same compound?
A: 39% and 66%

Q: And the “Population Fragmented Nuclei (%)” value [2]?
A: 3% and 2%

Q: And the “Population Healthy Nuclei (%)” value [2]?
A: 88%

Q: What about the “Population Hoechst High Intensity Objects (%)” value [2] of the same compound?
A: 8% and 5%

Q: What about the “Population Membrane Permeable-Phenotype (%)” value [2] of the same compound?
A: 4% and 2%

Q: What about the “Population Mitochondria Different-Phenotype (%)” value [2] of the same compound?
A: 13% and 17%

Q: And the “Population Mitotic Cells (%)” value [2]?
A: 60% and 33%

Q: What about the “Population Normal (%)” value [2] of the same compound?
A: 91% and 94%

Q: And the “Population Pyknosed Nuclei (%)” value [2]?
A: 7% and 8%

Q: And the “Population Tubulin-Different-Phenotype (%)” value [2]?
A: 66% and 65%

Q: What about the “Total Cell Count” value [2] of the same compound?
A: 592 and 535

Q: What about the “Population Apoptotic (%)” value [3] of the same compound?
A: 20% and 41%

Q: And the “Population Fragmented Nuclei (%)” value [3]?
A: 6% and 5%

Q: What about the “Population Healthy Nuclei (%)” value [3] of the same compound?
A: 89% and 88%

Q: And the “Population Hoechst High Intensity Objects (%)” value [3]?
A: 8%

Q: And the “Population Membrane Permeable-Phenotype (%)” value [3]?
A: 2%

Q: And the “Population Mitochondria Different-Phenotype (%)” value [3]?
A: 3%

Q: And the “Population Mitotic Cells (%)” value [3]?
A: 80% and 58%

Q: And the “Population Normal (%)” value [3]?
A: 91%

Q: And the “Population Pyknosed Nuclei (%)” value [3]?
A: 3% and 6%

Q: What about the “Population Tubulin-Different-Phenotype (%)” value [3] of the same compound?
A: 30% and 32%

Q: And the “Total Cell Count” value [3]?
A: 1198 and 930

Q: And the “Population Apoptotic (%)” value [4]?
A: 25% and 32%

Q: What about the “Population Fragmented Nuclei (%)” value [4] of the same compound?
A: 5% and 7%

Q: What about the “Population Healthy Nuclei (%)” value [4] of the same compound?
A: 89% and 86%

Q: What about the “Population Hoechst High Intensity Objects (%)” value [4] of the same compound?
A: 8% and 9%

Q: What about the “Population Membrane Permeable-Phenotype (%)” value [4] of the same compound?
A: 2% and 4%

Q: What about the “Population Mitochondria Different-Phenotype (%)” value [4] of the same compound?
A: 9% and 5%

Q: What about the “Population Mitotic Cells (%)” value [4] of the same compound?
A: 74% and 67%

Q: And the “Population Normal (%)” value [4]?
A: 91% and 90%

Q: And the “Population Pyknosed Nuclei (%)” value [4]?
A: 5%

Q: What about the “Population Tubulin-Different-Phenotype (%)” value [4] of the same compound?
A: 50% and 47%

Q: And the “Total Cell Count” value [4]?
A: 859 and 863

Q: What about the “Population Apoptotic (%)” value [5] of the same compound?
A: 5% and 13%

Q: And the “Population Fragmented Nuclei (%)” value [5]?
A: 18% and 11%

Q: And the “Population Healthy Nuclei (%)” value [5]?
A: 79% and 85%

Q: And the “Population Hoechst High Intensity Objects (%)” value [5]?
A: 9% and 10%

Q: What about the “Population Membrane Permeable-Phenotype (%)” value [5] of the same compound?
A: 5% and 3%

Q: And the “Population Mitochondria Different-Phenotype (%)” value [5]?
A: 0%

Q: And the “Population Mitotic Cells (%)” value [5]?
A: 94% and 86%

Q: And the “Population Normal (%)” value [5]?
A: 90% and 89%

Q: And the “Population Pyknosed Nuclei (%)” value [5]?
A: 2%

Q: And the “Population Tubulin-Different-Phenotype (%)” value [5]?
A: 11% and 17%

Q: And the “Total Cell Count” value [5]?
A: 3231 and 2107

Q: And the “Population Fragmented Nuclei (%)” value [6]?
A: 22% and 16%

Q: What about the “Population Healthy Nuclei (%)” value [6] of the same compound?
A: 76% and 81%

Q: And the “Population Hoechst High Intensity Objects (%)” value [6]?
A: 9% and 8%

Q: And the “Population Membrane Permeable-Phenotype (%)” value [6]?
A: 7% and 6%

Q: What about the “Population Mitochondria Different-Phenotype (%)” value [6] of the same compound?
A: 0% and 1%

Q: What about the “Population Mitotic Cells (%)” value [6] of the same compound?
A: 83% and 95%

Q: What about the “Population Normal (%)” value [6] of the same compound?
A: 90% and 91%

Q: What about the “Population Pyknosed Nuclei (%)” value [6] of the same compound?
A: 1% and 2%

Q: What about the “Population Tubulin-Different-Phenotype (%)” value [6] of the same compound?
A: 22% and 24%

Q: What about the “Total Cell Count” value [6] of the same compound?
A: 2378 and 2001
